In ChEMBL document CHEMBL2331469, “Discovery and Preliminary SAR of Arylpiperazines as Novel, Brainpenetrant Antiprion Compounds” (ACS Med Chem Lett, 2013):

Assays:
N2a-cl3 = experiment: Antiprion activity against sheep RML prion protein-infected in mouse ScN2a-cl3 cells assessed as reduction of PrPSc level after 5 days by ELISA relative to control; format: cell-based; parameters: concentration or dose not given beside the values; conditions: Ovis aries, dose or concentration not given here
[1] = AUC (0 to 6 hrs) in wild type FVB mouse plasma at 10 mg/kg, po by LC-MS analysis; format: ADME, organism-based; parameters: time < 6 hr, dose 10 mg/kg, route oral
Plasma = experiment: (§1) Cmax in wild type FVB mouse plasma at 10 mg/kg, po by LC-MS analysis; format: ADME, organism-based; parameters: dose 10 mg/kg, route oral; conditions: in vivo
[2] = Antiprion activity against sheep RML prion protein-infected in mouse ScN2a-cl3 cells assessed as reduction of PrPSc level after 5 days by ELISA; format: cell-based; conditions: Ovis aries, N2a-cl3, 120 h
Outline: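 RML prion-infected murine neuroblastoma ScN2a-cl3 cells. PrPSc levels were measured by ELISA, and EC50 was derived from 3 tests. Cell viability was run alongside each EC50 measurement in the same cells using calcein-AM fluorescence, to exclude cytotoxicity.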

Liver = experiment: Metabolic stability in mouse liver microsomes assessed as half life by LC-MS analysis; format: ADME, Microsome
[3] = Cytotoxicity against mouse ScN2a-cl3 cells assessed as cell viability after 5 days by calcein cell viability assay; format: cell-based; conditions: n2a-cl3, 120 h, read-out: LC50 (the source's name)
Outline: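 Viability of RML prion-infected ScN2a-cl3 cells was read with the fluorescent probe calcein-AM. It was run alongside each PrPSc ELISA EC50 measurement to rule out cytotoxicity, and LC50 was derived from 3 tests.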

Brain = experiment: (§2) AUC (0 to 6 hrs) in wild type FVB mouse brain at 10 mg/kg, po by LC-MS analysis; format: ADME, organism-based; parameters: time < 6 hr, dose 10 mg/kg, route oral; conditions: in vivo, 6 h
Liver microsomes = experiment: Metabolic stability in human liver microsomes assessed as half life by LC-MS analysis; format: ADME, Microsome
[4] = Cmax in wild type FVB mouse brain at 10 mg/kg, po by LC-MS analysis; format: ADME, organism-based; parameters: dose 10 mg/kg, route oral
[5] = as §1; format: ADME, organism-based; parameters: dose 10 mg/kg, route oral; conditions: FVB, plasma
[6] = as §2; format: ADME, organism-based; parameters: time < 6 hr, dose 10 mg/kg, route oral; conditions: FVB, brain

Structure (SMILES)	inhibition (N2a-cl3)	EC50 [2]	also measured
c1ccc(N2CCN(Cc3cccnc3)CC2)cc1	4%		
c1cncc(CN2CCN(c3ccc(-c4nc5ccccc5s4)cc3)CC2)c1		0.4 µM	AUC(0-t) at 6 h [1]: 2.7 µM·h; Cmax (Plasma): 600 nM; t1/2 (Liver): 17.3 min; CC50 [3]: > 10 µM; AUC (Brain): 14.4 µM·h; t1/2 (Liver microsomes): 34.3 min; Cmax [4]: 3000 nM
COc1ccc(N2CCN(Cc3ccc(Br)o3)CC2)cc1	6%		
Clc1cccc(N2CCN(Cc3ccco3)CC2)c1	6%		
CC(=O)c1ccc(N2CCN(Cc3cccs3)CC2)cc1	91%	1.95 µM	
Fc1ccc(N2CCN(Cc3ccccc3)CC2)cc1	7%		
COc1cccc(N2CCN(Cc3cccnc3)CC2)c1		> 32 µM	
Cc1ccc(CN2CCN(c3ccc(-c4nc5ccccc5o4)cc3)CC2)o1		3.3 µM	CC50 [3]: > 10 µM
CC(=O)c1ccc(N2CCN(Cc3ccc(C)o3)CC2)cc1	78%	4.62 µM	
Clc1cccc(N2CCN(Cc3ccccc3)CC2)c1	7%		
Clc1ccc(N2CCN(Cc3ccco3)CC2)cc1	13%		
c1ccc(CN2CCN(c3ccccc3)CC2)cc1	5%		
Clc1ccc(N2CCN(Cc3ccc(Br)s3)CC2)cc1	12%		
CC(=O)c1ccc(N2CCN(Cc3ccco3)CC2)cc1	96%		
Fc1ccc(N2CCN(Cc3cccnc3)CC2)cc1	27%	> 32 µM	
COc1ccc(CN2CCN(c3ccc(-c4nc5ccccc5o4)cc3)CC2)cn1		1.1 µM	AUC(0-t) at 6 h [1]: 1.1 µM·h; Cmax [5]: 700 nM; t1/2 (Liver): 25.2 min; CC50 [3]: > 10 µM; AUC(0-t) at 6 h [6]: 3 µM·h; t1/2 (Liver microsomes): > 60 min; Cmax [4]: 1600 nM
Fc1ccccc1N1CCN(Cc2cccnc2)CC1		> 32 µM	
CC(=O)c1ccc(N2CCN(Cc3cccnc3)CC2)cc1	73%		

Structure (SMILES)	inhibition (N2a-cl3)	EC50 [2]	also measured
Clc1ccc(N2CCN(Cc3ccccc3)CC2)cc1	6%		
c1csc(CN2CCN(c3ccc(-c4ncco4)cc3)CC2)c1		> 10 µM	CC50 [3]: > 10 µM
COc1ccc(N2CCN(Cc3cccs3)CC2)cc1	16%		
COc1ccc(N2CCN(Cc3ccccc3)CC2)cc1	7%		
CC(=O)c1ccc(N2CCN(Cc3sccc3C)CC2)cc1	78%		
c1csc(CN2CCN(c3ccc(-c4nc5ccccc5o4)cc3)CC2)c1		4.2 µM	CC50 [3]: > 10 µM
Clc1ccc(N2CCN(Cc3cccnc3)CC2)cc1	0%		
COc1ccccc1N1CCN(Cc2cccnc2)CC1		> 32 µM	
Clc1cccc(N2CCN(Cc3cc(Br)cs3)CC2)c1	34%		
CC(=O)c1ccc(N2CCN(Cc3ccccc3)CC2)cc1	94%	0.71 µM	
Clc1cccc(N2CCN(Cc3cccnc3)CC2)c1	4%	> 32 µM	
c1cncc(CN2CCN(c3ccc(-c4ncco4)cc3)CC2)c1		> 10 µM	CC50 [3]: > 10 µM
Fc1ccc(CN2CCN(c3ccc(-c4nc5ccccc5o4)cc3)CC2)cn1		0.4 µM	AUC(0-t) at 6 h [1]: 1.2 µM·h; t1/2 (Liver): 7.3 min; CC50 [3]: > 10 µM; AUC (Brain): 1.3 µM·h; t1/2 (Liver microsomes): 43.6 min; Cmax [4]: 400 nM
Cc1ccc(CN2CCN(c3ccc(-c4nc5ccccc5o4)cc3)CC2)cn1		> 10 µM	CC50 [3]: > 10 µM
COc1ccc(N2CCN(Cc3cccnc3)CC2)cc1	10%	> 32 µM	
c1cncc(CN2CCN(c3ccc(-c4nc5ccccc5o4)cc3)CC2)c1		0.3 µM	AUC(0-t) at 6 h [1]: 4.2 µM·h; Cmax [5]: 900 nM; t1/2 (Liver): 9.2 min; CC50 [3]: > 10 µM; AUC (Brain): 14.2 µM·h; t1/2 (Liver microsomes): 50.2 min; Cmax [4]: 3600 nM
Cc1ccc(CN2CCN(c3ccc(-c4ncco4)cc3)CC2)o1		> 10 µM	CC50 [3]: > 10 µM
